Here are results for 2 molecules from ChEMBL document CHEMBL1147081, “Structure of the deacetylase LpxC bound to the antibiotic CHIR-090: Time-dependent inhibition and specificity in ligand binding” (Proc Natl Acad Sci U S A, 2007).

In assay [1] the target is UDP-3-O-acyl-N-acetylglucosamine deacetylase (Escherichia coli K-12, UniProt P0A725, G210S/Q202W). Put plainly: Inhibition of Escherichia coli LpxC Q202W/G210S mutant.
Assay [2] is described as follows: Inhibition of Rhizobium leguminosarum LpxC.
In assay [3] the target is UDP-3-O-acyl-N-acetylglucosamine deacetylase (Rhizobium leguminosarum bv. trifolii (strain WSM1325), UniProt C6ARS9, S214G/W206Q). Description: Inhibition of Rhizobium leguminosarum LpxC W206Q/S214G mutant. The gist of the method: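 Assays used 5 μM UDP-3-O-(R-3-hydroxymyristoyl)-N-acetylglucosamine substrate and varied inhibitor at constant 10% DMSO. An IC50 curve was fit to fractional activity (vi/vo), and Ki was derived with the Cheng–Prusoff relationship.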
Chain of UDP-3-O-acyl-N-acetylglucosamine deacetylase (Rhizobium leguminosarum bv. trifolii (strain WSM1325), UniProt C6ARS9, S214G/W206Q) (C6ARS9 as listed by the source W206Q/S214G): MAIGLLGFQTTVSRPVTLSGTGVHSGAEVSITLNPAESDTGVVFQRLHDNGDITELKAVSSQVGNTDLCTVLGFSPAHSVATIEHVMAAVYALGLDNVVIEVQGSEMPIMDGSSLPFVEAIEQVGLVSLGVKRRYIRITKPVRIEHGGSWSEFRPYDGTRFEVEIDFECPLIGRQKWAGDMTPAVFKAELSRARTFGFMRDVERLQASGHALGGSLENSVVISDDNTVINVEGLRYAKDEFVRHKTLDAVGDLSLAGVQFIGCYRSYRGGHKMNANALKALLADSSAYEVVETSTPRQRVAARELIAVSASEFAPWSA

Assay [4] addresses T1, UDP-3-O-acyl-N-acetylglucosamine deacetylase (Escherichia coli K-12, UniProt P0A725).
T1 sequence (P0A725 whole entry): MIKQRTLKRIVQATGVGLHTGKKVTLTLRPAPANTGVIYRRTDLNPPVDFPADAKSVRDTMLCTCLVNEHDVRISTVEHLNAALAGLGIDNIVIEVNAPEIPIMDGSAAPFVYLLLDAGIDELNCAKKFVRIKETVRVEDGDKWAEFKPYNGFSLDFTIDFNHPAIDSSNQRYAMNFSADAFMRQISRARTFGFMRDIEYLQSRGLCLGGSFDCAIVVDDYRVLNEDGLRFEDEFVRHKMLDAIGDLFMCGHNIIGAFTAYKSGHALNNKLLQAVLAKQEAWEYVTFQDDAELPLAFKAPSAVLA
Description: Inhibition of Escherichia coli LpxC.

Usually Ki stands for the dissociation constant of the complex between target and ligand, obtained from inhibition or displacement. Read a low Ki as higher affinity.

Chain of UDP-3-O-acyl-N-acetylglucosamine deacetylase (Escherichia coli K-12, UniProt P0A725, G210S/Q202W) (P0A725 whole entry Q202W/G210S): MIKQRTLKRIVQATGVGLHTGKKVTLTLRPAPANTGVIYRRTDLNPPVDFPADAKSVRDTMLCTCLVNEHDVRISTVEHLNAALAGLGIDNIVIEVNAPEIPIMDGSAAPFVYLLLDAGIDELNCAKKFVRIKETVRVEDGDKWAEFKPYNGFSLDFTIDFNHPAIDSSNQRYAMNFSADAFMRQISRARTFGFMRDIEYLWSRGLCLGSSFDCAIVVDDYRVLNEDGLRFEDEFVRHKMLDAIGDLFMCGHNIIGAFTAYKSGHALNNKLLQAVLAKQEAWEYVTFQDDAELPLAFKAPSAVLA

Consider `CCCc1cc(C2=N[C@@H](C(=O)NO)CO2)cc(OC)c1OC`, for which the Ki in assay [1] was determined as 340 nM; in assay [2] it was 380000 nM; in assay [3], 110000 nM; in assay [4], 53 nM.

As to `O=C(NO)[C@@H](Cc1ccc2ccccc2c1)NS(=O)(=O)c1ccc2ccccc2c1`, the Ki in assay [1] turned out to be 86 nM; in assay [2], 5800 nM; in assay [3], 700 nM; in assay [4], 69 nM.
